Experimental data reported in ChEMBL document CHEMBL4390639, “Design, Synthesis, and Biological Evaluation of Novel Allosteric Protein Disulfide Isomerase Inhibitors” (J Med Chem, 2019).
One block for each compound: values may come before it. Calls of active or inactive are those of the source. The calls are words filed in the database; no cut-off is given here.

Experiments:
[1] = biological target: T1, Protein disulfide-isomerase (Homo sapiens, UniProt P07237); test: Inhibition of recombinant human N-terminal His-tagged PDI expressed in Escherichia coli BL21 (DE3) pLysS assessed as reduction in enzyme-mediated bovine insulin aggregation
[2] = Cytotoxicity against human NU04 cells assessed as inhibition of cell growth measured after 72 hrs by MTT assay; format: functional, cell-based; details: Homo sapiens, 72 h; read-out: IC50
Summary of the method: (§1)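 A172 and NU04 cells were seeded at 4000 cells/well and U87MG at 5000 cells/well, incubated overnight at 37 °C, 5% CO2, then exposed to compound or vehicle for 72 h. MTT (3 mg/mL) was added for 4 h, formazan was dissolved in DMSO, and absorbance was read at 570 nm. IC50 came from nonlinear regression; mean ± SD of at least three experiments.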

[3] = system: A 172; test: Cytotoxicity against human A172 cells assessed as inhibition of cell growth measured after 72 hrs by MTT assay; format: functional, cell-based; details: Homo sapiens, A 172, 72 h; read-out: IC50; summary of the method: as §1
[4] = system: U-87 MG; test: Cytotoxicity against human U87MG cells assessed as inhibition of cell proliferation at <IC50 measured after 72 hrs by MTT assay relative to control; format: functional, U-87MG ATCC
[5] = system: U-87 MG; test: Cytotoxicity against human U87MG cells assessed as inhibition of cell growth measured after 72 hrs by MTT assay; format: functional, cell-based, U-87MG ATCC; details: Homo sapiens, U-87 MG, 72 h; read-out: IC50; summary of the method: as §1
[6] = system: U-87 MG; test: Cytotoxicity against human U87MG cells assessed as inhibition of cell proliferation at <IC50 treated for 24 hrs and measured after 10 days by colony formation assay relative to control
[7] = biological target: T1, Protein disulfide-isomerase; test: Inhibition of recombinant human N-terminal His-tagged PDI expressed in Escherichia coli BL21 (DE3) pLysS at 100 uM measured after 1 hr by ANS dye based fluorescence spectra analysis
Summary of the method: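 ANS spectral scan: PDI incubated with 100 μM compounds or matching DMSO in TBS for 1 h at 37 °C. ANS then added and incubated 20 min at 25 °C in the dark. Fluorescence spectrum recorded with excitation 370 nm, emission 400–700 nm.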
Target sequence in this assay (P07237 18-508 limits assumed): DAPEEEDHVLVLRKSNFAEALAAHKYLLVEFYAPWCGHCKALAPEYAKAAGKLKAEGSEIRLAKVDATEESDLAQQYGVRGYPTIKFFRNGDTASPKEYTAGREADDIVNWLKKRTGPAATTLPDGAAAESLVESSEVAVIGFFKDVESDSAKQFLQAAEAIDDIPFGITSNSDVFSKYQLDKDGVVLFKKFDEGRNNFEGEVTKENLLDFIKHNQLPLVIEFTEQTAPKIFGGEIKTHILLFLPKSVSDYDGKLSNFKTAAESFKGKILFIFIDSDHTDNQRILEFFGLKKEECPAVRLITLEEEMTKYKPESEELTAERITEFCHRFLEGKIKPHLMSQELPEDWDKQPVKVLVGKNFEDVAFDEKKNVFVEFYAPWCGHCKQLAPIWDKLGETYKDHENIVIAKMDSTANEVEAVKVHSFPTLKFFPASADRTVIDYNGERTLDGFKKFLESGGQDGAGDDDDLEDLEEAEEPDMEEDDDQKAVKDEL

SMILES: CCN(CC)S(=O)(=O)c1ccc(C(=O)/C=C/c2cccc(O)c2)cc1
IC50 [1]: 1290 nM
IC50 [2]: 19.2 µM
IC50 [3]: 31.2 µM
IC50 [5]: 40.7 µM
inhibition (INH) [6]: >50%

SMILES: O=C(/C=C/c1ccc(B(O)O)cc1)c1ccccc1
IC50 [1]: 1250 nM
IC50 [2]: 22.9 µM
IC50 [3]: 32.1 µM
inhibition (INH) [4]: >50%
IC50 [5]: 31.2 µM

SMILES: N#Cc1cccc(/C=C/C(=O)c2ccc(F)cc2O)c1
IC50 [1]: 2370 nM

SMILES: N#Cc1ccc(/C=C/C(=O)c2ccc(O)cc2)cc1
IC50 [1]: 740 nM
IC50 [2]: 12.8 µM
IC50 [3]: 20 µM
IC50 [5]: 15.1 µM
inhibition (INH) [6]: >50%

SMILES: N#Cc1ccc(/C=C/C(=O)c2ccc(O)c(C(F)(F)F)c2)cc1
IC50 [1]: 1110 nM
IC50 [2]: 10.4 µM
IC50 [3]: 33.7 µM
inhibition (INH) [4]: >50%
IC50 [5]: 26.4 µM

SMILES: O=C(/C=C/c1cccc(O)c1)c1ccccc1O
inhibition [1]: inactive

SMILES: CCCCN(CCCC)S(=O)(=O)c1ccc(C(=O)/C=C/c2cccc(C(=O)OC)c2)cc1
IC50 [1]: > 100000 nM

SMILES: COc1cc(C(=O)/C=C/c2cccc(C#N)c2)ccc1O
IC50 [1]: 2720 nM

SMILES: COC(=O)c1cccc(/C=C/C(=O)c2ccc(CO)c(Br)c2)c1
IC50 [1]: 130 nM
IC50 [2]: 17.2 µM
IC50 [3]: 20.6 µM
IC50 [5]: 13.6 µM
inhibition (INH) [6]: >50%

SMILES: N#Cc1cccc(/C=C/C(=O)c2ccc(N)cc2)c1
IC50 [1]: > 500000 nM

SMILES: O=C(/C=C/c1ccccc1O)c1ccccc1O
inhibition [1]: inactive

SMILES: COC(=O)c1cccc(/C=C/C(=O)c2ccc(O)cc2)c1
IC50 [1]: 400 nM
IC50 [2]: 30.6 µM
IC50 [3]: 32.3 µM
inhibition (INH) [4]: >50%
IC50 [5]: 28.8 µM

SMILES: O=C(/C=C/c1cccc(C(F)(F)F)c1)c1ccc(O)cc1
IC50 [1]: 1560 nM

SMILES: O=C(/C=C/c1cccc(O)c1)c1ccc(OC(=O)c2cccs2)cc1
IC50 [1]: 1750 nM

SMILES: O=C(/C=C/c1ccc(Br)cc1)c1cccc(O)c1
IC50 [1]: 400 nM
IC50 [2]: 26.2 µM
IC50 [3]: 67.8 µM
IC50 [5]: 76.3 µM
inhibition (INH) [6]: >50%

SMILES: O=C(/C=C/c1ccc(O)cc1)c1ccccc1O
inhibition [1]: inactive

SMILES: O=C(/C=C/c1cccc(O)c1)c1ccc(NS(=O)(=O)c2cccs2)cc1
IC50 [1]: 11100 nM

SMILES: N#Cc1cccc(/C=C/C(=O)c2cccc(O)c2)c1
IC50 [1]: 1870 nM

SMILES: CC1(C)OB(c2ccc(/C=C/C(=O)c3ccccc3)cc2)OC1(C)C
IC50 [1]: 2200 nM

SMILES: COc1ccc(C(=O)/C=C/c2cccc(C#N)c2)cc1O
IC50 [1]: 10900 nM

SMILES: O=C(O)c1cccc(/C=C/C(=O)c2cccc(O)c2)c1
IC50 [1]: 10200 nM

SMILES: O=C(O)c1cccc(/C=C/C(=O)c2ccc(O)c(F)c2)c1
IC50 [1]: 9100 nM

SMILES: O=C(/C=C/c1ccc(C(F)(F)F)cc1)c1ccc(O)cc1
IC50 [1]: 2560 nM

SMILES: O=C(O)c1cccc(/C=C/C(=O)c2ccc(N3CCOCC3)cc2)c1
IC50 [1]: > 100000 nM

SMILES: Nc1ccc(C(=O)/C=C/c2cccc(C(=O)O)c2)cc1
IC50 [1]: > 100000 nM

SMILES: O=C(O)c1cccc(/C=C/C(=O)c2ccc(NS(=O)(=O)c3ccc([N+](=O)[O-])cc3)cc2)c1
IC50 [1]: 4000 nM

SMILES: N#Cc1cccc(/C=C/C(=O)c2ccc(S(=O)(=O)Nc3ccccc3)cc2)c1
IC50 [1]: 1110 nM
IC50 [2]: 18.7 µM
IC50 [3]: 28.9 µM
inhibition (INH) [4]: >50%
IC50 [5]: 48.5 µM

SMILES: O=C(O)c1cccc(/C=C/C(=O)c2ccc(O)c(C(F)(F)F)c2)c1
IC50 [1]: 4090 nM

SMILES: COc1ccc(C(=O)/C=C/c2cccc(C(=O)O)c2)cc1O
IC50 [1]: > 100000 nM

SMILES: CCCCN(CCCC)S(=O)(=O)c1ccc(C(=O)/C=C/c2cccc(C#N)c2)cc1
IC50 [1]: 1340 nM
IC50 [2]: 15.5 µM
IC50 [3]: 67.3 µM
inhibition (INH) [4]: >50%
IC50 [5]: 17 µM

The next lines start with results.

IC50 [1]: 1830 nM
SMILES: N#Cc1ccc(/C=C/C(=O)c2ccc(F)c(O)c2)cc1

IC50 [1]: 210 nM
SMILES: N#Cc1ccc(/C=C/C(=O)c2ccc(O)c(F)c2)cc1
IC50 [2]: 15.8 µM
IC50 [3]: 28.4 µM
inhibition (INH) [4]: >50%
IC50 [5]: 29 µM

IC50 [1]: > 500000 nM
SMILES: N#Cc1cccc(/C=C/C(=O)c2ccc(N3CCOCC3)cc2)c1

IC50 [1]: 1670 nM
SMILES: O=C(/C=C/c1ccccc1C(F)(F)F)c1ccc(O)cc1

IC50 [1]: 8130 nM
SMILES: COc1cccc(C(=O)/C=C/c2cccc(C#N)c2)c1

IC50 [1]: 820 nM
SMILES: CCCN(CCC)S(=O)(=O)c1ccc(C(=O)/C=C/c2cccc(C#N)c2)cc1
IC50 [2]: 26.6 µM
IC50 [3]: 35 µM
inhibition (INH) [4]: >50%
IC50 [5]: 25.6 µM

IC50 [1]: > 500000 nM
inhibition [7]: inactive
SMILES: N#Cc1cccc(/C=C/C(=O)c2cnccn2)c1

IC50 [1]: 5740 nM
SMILES: O=C(/C=C/c1cccc(O)c1)c1ccc(NC(=O)c2cccs2)cc1

IC50 [1]: 230 nM
SMILES: O=C(/C=C/c1ccc(-n2cnc3ccccc32)cc1)c1cccc(O)c1
IC50 [2]: 9.9 µM
IC50 [3]: 10.7 µM
inhibition (INH) [4]: >50%
IC50 [5]: 10.8 µM

IC50 [1]: 47800 nM
SMILES: COC(=O)c1cccc(/C=C/C(=O)c2ccc(OC)c(O)c2)c1

IC50 [1]: 1800 nM
SMILES: N#Cc1ccc(/C=C/C(=O)c2ccc(F)cc2O)cc1

IC50 [1]: 1740 nM
SMILES: COc1ccc(/C=C/C(=O)c2ccc(O)cc2)cc1

IC50 [1]: 9570 nM
SMILES: O=C(/C=C/c1cccc(C(F)(F)F)c1)c1cnccn1

IC50 [1]: > 100000 nM
SMILES: CCCN(CCC)S(=O)(=O)c1ccc(C(=O)/C=C/c2cccc(C(=O)OC)c2)cc1

IC50 [1]: > 100000 nM
SMILES: COc1ccc(C(=O)/C=C/c2cccc(C#N)c2)cc1OC

IC50 [1]: 830 nM
SMILES: N#Cc1cccc(/C=C/C(=O)c2ccc(B(O)O)cc2)c1
IC50 [2]: 13 µM
IC50 [3]: 20.2 µM
inhibition (INH) [4]: >50%
IC50 [5]: 24.3 µM

IC50 [1]: 2000 nM
SMILES: N#Cc1cccc(/C=C/C(=O)c2ccc(O)c(C(F)(F)F)c2)c1

IC50 [1]: > 100000 nM
SMILES: COC(=O)c1cccc(/C=C/C(=O)c2ccc(NS(=O)(=O)c3ccc([N+](=O)[O-])cc3)cc2)c1

IC50 [1]: 8510 nM
SMILES: N#Cc1cccc(/C=C/C(=O)c2ccc(NS(=O)(=O)c3ccc([N+](=O)[O-])cc3)cc2)c1

IC50 [1]: > 500000 nM
SMILES: COc1ccc(/C=C/C(=O)c2ccc(NC(=O)c3cccs3)cc2)cc1

IC50 [1]: 1660 nM
SMILES: N#Cc1cccc(/C=C/C(=O)c2ccc(Br)cc2)c1

IC50 [1]: > 500000 nM
SMILES: N#Cc1cccc(/C=C/C(=O)c2ccc(N3CCCCC3)cc2)c1

IC50 [1]: > 500000 nM
SMILES: N#Cc1cccc(/C=C/C(=O)c2ccc(Cl)c(F)c2)c1

IC50 [1]: 490 nM
SMILES: COC(=O)c1cccc(/C=C/C(=O)c2ccc(O)c(C(F)(F)F)c2)c1
IC50 [2]: 10.3 µM
IC50 [3]: 35 µM
IC50 [5]: 11.6 µM
inhibition (INH) [6]: >50%
